Here are results for 38 molecules from ChEMBL document CHEMBL1125462, “Substituent variation in azabicyclic triazole- and tetrazole-based muscarinic receptor ligands” (J Med Chem, 1992).

Usually IC50 stands for the concentration at which inhibition is half-maximal. Higher therefore signals lower potency.

The structures appear in SMILES notation.

Assay [1] concerns the target Muscarinic acetylcholine receptor. Nature of the assay: In vitro displacement of [3H]quinuclidinyl benzilate (QNB) from rat cerebral cortex muscarinic receptor. Format: tissue-based. A general note: Displacement assays read how much labelled ligand stays bound in the presence of the test substance.
Assay [2] shares this target. Kind of assay: In vitro ability to displace [3H]oxotremorine-M (OXO-M) from rat cerebral cortex muscarinic receptor. Type of assay: tissue-based.
For assay [3] the target is unchanged. Nature of the assay: In vitro ability to displace [3H]oxotremorine-M (OXO-M) from rat cerebral cortex muscarinic acetylcholine receptor. Type of assay: tissue-based. The essentials: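 Hooded Lister rat cerebral cortex homogenised in ice-cold 50 mM Tris pH 7.7 (at 25 °C), washed by repeated 25000g spins, stored at -20 °C. Incubation buffer with 2 mM MgCl2; 37 °C, 30 min; filtered on GF/B filters presoaked in 0.05% polyethylenamine; scintillation counting. Seven concentrations; geometric mean of at least two separate experiments; IC50 (nM).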

Assay [4] shares this target. Nature of the assay: In vitro ability to displace [3H]quinuclidinyl benzilate (QNB) from rat cerebral cortex muscarinic acetylcholine receptor. Type of assay: tissue-based. The essentials: (§1)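 Washed Hooded Lister rat cerebral cortex membranes (50 mM Tris pH 7.7), diluted from stored stock, incubated with test compound and 0.27 nM [3H]QNB at 37 °C for 30 min. GF/B filtration, ice-cold buffer washes, scintillation counting. Nonspecific binding typically 25% of total. Seven concentrations; geometric mean of separate experiments; IC50 (nM).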

Assay [5] has as its target Muscarinic acetylcholine receptor (Rattus norvegicus) (UniProt P08482+P08483+P08485+P08911+P10980). Nature of the assay: Ratio of Compound (IC50(nM) of QNB/ IC50(nM) of OXO-M). Format: protein assay.
Assay [6] has as its target Muscarinic acetylcholine receptor. Nature of the assay: In vitro ability to displace [3H]oxotremorine-M (OXO-M) from rat cerebral cortex Muscarinic acetylcholine receptor. Format: tissue-based.
Assay [7] shares this target. Kind of assay: In vitro ability to displace [3H]quinuclidinyl benzilate (QNB) from rat cerebral cortex Muscarinic acetylcholine receptor. Type of assay: tissue-based.
The target is the same in assay [8]. Kind of assay: In vitro ability to displace [3H]quinuclidinyl benzilate (QNB) from rat cerebral cortexMuscarinic acetylcholine receptor. Type of assay: tissue-based, Cerebral cortex. In outline: as §1

Turning to `Cn1nnc([C@H]2CN3CC[C@H]2C3)n1`, the IC50 in assay [1] turned out to be 2900 nM; in assay [2], 11 nM.

Take `Clc1nnn(C23CCCN(CC2)C3)n1` (stereo unspecified): the figures for the IC50 in assay [3] and in assay [4] were 3.5 nM and 332 nM, respectively. Besides, the Ratio in assay [5] amounted to 95.

Turning to `c1ncn([C@H]2CN3CC[C@H]2C3)n1`, the half-inhibitory concentration (IC50) is 38200 nM in assay [1] and 79 nM in assay [2].

With `Clc1nnn(C2CN3CCC2CC3)n1` (stereo unspecified), the values for the IC50 in assay [3] and in assay [4] were 27 nM and 578 nM, respectively. The Ratio in assay [5] stood at 21.

As for `Brc1nnn(C23CCCN(CC2)C3)n1` (stereo unspecified), the half-maximal inhibitory concentration (IC50) in assay [6] stood at 5.5 nM; in assay [7], 279 nM.

Take `Cn1nnc([C@@H]2CN3CC[C@H]2C3)n1`: the IC50 in assay [1] came to 30600 nM; in assay [2], 325 nM.

Take `Ic1nnn([C@H]2CN3CC[C@H]2C3)n1`: the IC50 in assay [3] is reported as 48 nM; in assay [4], 372 nM. In addition, in assay [5], the Ratio was 8.

In the case of `Nc1nnn(C2CN3CCC2CC3)n1` (stereo unspecified), the values for the IC50 in assay [1] and in assay [2] were 4400 nM and 38 nM, respectively.

Turning to `c1nnn(C23CCCN(CC2)C3)n1` (stereo unspecified), the IC50 was determined as 7200 nM in assay [1] and 19 nM in assay [2].

With `c1ncn(C23CCCN(CC2)C3)n1` (stereo unspecified), the half-inhibitory concentration (IC50) was 3600 nM in assay [1] and 12 nM in assay [2].

In the case of `Brc1nnn(C2CN3CCC2CC3)n1` (stereo unspecified), the values for the half-inhibitory concentration (IC50) in assay [3] and in assay [4] were 20 nM and 488 nM, respectively. Besides, the Ratio in assay [5] was 25.

With `Cc1nnn(C23CCCN(CC2)C3)n1` (stereo unspecified), the IC50 in assay [1] turned out to be 1925 nM; in assay [2], 14 nM.

With `c1ncn(C23CCN(CC2)C3)n1`, the IC50 was 39900 nM in assay [1] and 79 nM in assay [2].

With `Cc1nnn([C@H]2CN3CC[C@H]2C3)n1`, the values for the IC50 in assay [1] and in assay [2] were 1900 nM and 4.2 nM, respectively.

For `Clc1nnn([C@H]2CN3CC[C@H]2C3)n1`, the values for the IC50 in assay [3] and in assay [4] were 7.6 nM and 630 nM, respectively. Besides, the Ratio in assay [5] was 83.

Regarding `Nc1nnn([C@H]2CN3CC[C@H]2C3)n1`, the IC50 in assay [1] amounted to 4360 nM; in assay [2], 2.6 nM.

Consider `Cc1ncn(C23CCN(CC2)C3)n1`, for which the IC50 came to 14900 nM in assay [1] and 86 nM in assay [2].

For the molecule `c1nnn([C@H]2CN3CC[C@H]2C3)n1`, the values for the IC50 in assay [1] and in assay [2] were 14300 nM and 30 nM, respectively.

For the molecule `Cc1ncn([C@H]2CN3CC[C@H]2C3)n1`, the figures for the IC50 in assay [1] and in assay [2] were 4300 nM and 17 nM, respectively.

On to `Clc1ncn([C@H]2CN3CC[C@H]2C3)n1`, for which the figures for the IC50 in assay [8] and in assay [6] were 1290 nM and 14 nM, respectively.

Take `Ic1nnn(C2CN3CCC2CC3)n1` (stereo unspecified): the half-maximal inhibitory concentration (IC50) is 43 nM in assay [3] and 216 nM in assay [4]. The Ratio in assay [5] stood at 5.

Consider `Brc1nnn([C@H]2CN3CC[C@H]2C3)n1`, for which the IC50 in assay [3] came to 7.4 nM; in assay [4], 822 nM. The Ratio in assay [5] amounted to 111.

For the molecule `Cn1nnc(C23CCN(CC2)C3)n1`, the IC50 was found to be 46700 nM in assay [1] and 250 nM in assay [2].

Turning to `Cn1ncc(C23CCCN(CC2)C3)n1` (stereo unspecified), the IC50 in assay [1] came out at 3100 nM; in assay [2], 14 nM.

For `Nc1ncn(C23CCCN(CC2)C3)n1` (stereo unspecified), the IC50 is 3900 nM in assay [1] and 13 nM in assay [2].

On to `Nc1nnn(C23CCCN(CC2)C3)n1` (stereo unspecified), for which the IC50 in assay [1] came to 2670 nM; in assay [2], 5.9 nM.

With `Nc1ncn([C@H]2CN3CC[C@H]2C3)n1`, the IC50 in assay [1] is given as 3600 nM; in assay [2], 18 nM.

On to `N#Cc1nnn(C2CN3CCC2CC3)n1` (stereo unspecified), for which the figures for the 50% inhibitory concentration (IC50) in assay [1] and in assay [2] were 5200 nM and 1400 nM, respectively.

Turning to `Cc1ncn(C23CCCN(CC2)C3)n1` (stereo unspecified), the IC50 in assay [1] amounted to 2100 nM; in assay [2] it was 12 nM.

Take `OC(c1ccccc1)(c1ccccc1)c1nnn(C2CN3CCC2CC3)n1` (stereo unspecified): the IC50 in assay [1] was determined as 2.8 nM; in assay [2], 3.6 nM.

Turning to `Cn1ncc([C@H]2CN3CC[C@H]2C3)n1`, the IC50 in assay [1] amounted to 2800 nM; in assay [2] it was 5.4 nM.

For `Cn1ncc([C@@H]2CN3CC[C@H]2C3)n1`, the IC50 was found to be 13500 nM in assay [1] and 16 nM in assay [2].

As to `O=[N+]([O-])c1ncn([C@H]2CN3CC[C@H]2C3)n1`, the IC50 in assay [1] is given as 35600 nM; in assay [2], 4100 nM.

On to `Cn1nnc(C23CCCN(CC2)C3)n1` (stereo unspecified), for which the figures for the IC50 in assay [1] and in assay [2] were 5700 nM and 100 nM, respectively.

Consider `Brc1ncn([C@H]2CN3CC[C@H]2C3)n1`, for which the concentration for half-maximal inhibition (IC50) in assay [6] is 31 nM; in assay [7], 3040 nM.

`O=C1CCCN1CC#CCN1CCCC1`: the Ratio in assay [5] was found to be 190.

The molecule `Cc1nnn(C2CN3CCC2CC3)n1` (stereo unspecified) had an IC50 in assay [2] of 31 nM. This lies in the double-digit nanomolar range.

For the molecule `Cn1ncc(C23CCN(CC2)C3)n1`, the concentration for half-maximal inhibition (IC50) is reported as 14400 nM in assay [1] and 35 nM in assay [2].
